Reference: ChEMBL document CHEMBL1687913, “Structure-activity relationship, conformational and biological studies of temporin L analogues” (J Med Chem, 2011)
Converted amounts (≈) assume the structure as drawn. Where a SMILES comes first, the peptide text is derived from it.

Assays:
[1] = Toxicity in human erythrocytes assessed as hemolysis at 24 uM after 40 mins; type: cell-based, Erythrocyte; conditions: read-out: Activity
Outline: (§1)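 Human red blood cells suspended in 0.9% (w/v) NaCl and incubated 40 min at 37 °C with gentle mixing with serial 2-fold peptide dilutions (peptide predissolved in 20% ethanol). Spun 5 min at 900g; supernatant read at 415 nm. Cells lysed in distilled water set the 100% lysis reference.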

[2] = system: Saccharomyces cerevisiae; assay: Antifungal activity against Saccharomyces cerevisiae after 18 to 20 hrs by microbroth dilution method; type: functional
Outline: (§2)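 Yeasts tested by adapted CLSI microbroth dilution in Winge medium. Peptide given in serial 2-fold dilutions (0.75-48 μM, made in 20% ethanol). Incubation 18-20 h at 30 °C, read at A600. MIC taken as the concentration giving complete (100%) growth inhibition.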

[3] = system: Yersinia pseudotuberculosis; assay: Antibacterial activity against Yersinia pseudotuberculosis YPIII after 18 to 20 hrs by microbroth dilution method; type: functional
Outline: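 Broth microdilution adapted from CLSI. Mid-log bacteria at 2 × 10^6 CFU/mL in Mueller-Hinton broth were mixed 1:1 with MH broth containing peptide in serial 2-fold dilutions (peptide in 20% ethanol), 0.75-48 μM. Plates were incubated 18-20 h at 37 °C and growth was read as A600. MIC is the concentration giving 100% growth inhibition.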

[4] = system: Staphylococcus capitis; assay: Antibacterial activity against Staphylococcus capitis after 18 to 20 hrs by microbroth dilution method; type: functional
Outline: (§3)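 CLSI microbroth dilution, adapted. Mid-log bacteria, 2 × 10^6 CFU/mL in Mueller-Hinton broth, mixed 1:1 with MH broth holding peptide in serial 2-fold dilutions in 20% ethanol (0.75-48 μM). Incubated 18-20 h at 37 °C; growth read as A600. MIC is the lowest concentration giving 100% growth inhibition.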

[5] = system: Escherichia coli; assay: Antibacterial activity against Escherichia coli D21 after 18 to 20 hrs by microbroth dilution method; type: functional; outline: as §3
[6] = system: Escherichia coli; assay: Antibacterial activity against Escherichia coli ATCC 25922 after 18 to 20 hrs by microbroth dilution method; type: functional; outline: as §3
[7] = system: Pseudomonas aeruginosa; assay: Antibacterial activity against Pseudomonas aeruginosa ATCC 15692 after 18 to 20 hrs by microbroth dilution method; type: functional; outline: as §3
[8] = system: Acinetobacter baumannii; assay: Antibacterial activity against Acinetobacter baumannii ATCC 19606 after 18 to 20 hrs by microbroth dilution method; type: functional; outline: as §3
[9] = system: Enterococcus faecalis; assay: Antibacterial activity against Enterococcus faecalis ATCC 29212 after 18 to 20 hrs by microbroth dilution method; type: functional; outline: as §3
[10] = system: Staphylococcus aureus; assay: Antibacterial activity against Staphylococcus aureus Cowan I after 18 to 20 hrs by microbroth dilution method; type: functional; outline: as §3
[11] = system: Staphylococcus epidermidis; assay: Antibacterial activity against Staphylococcus epidermidis ATCC 12228 after 18 to 20 hrs by microbroth dilution method; type: functional; outline: as §3
[12] = Toxicity in human erythrocytes assessed as hemolysis at 6 uM after 40 mins; type: cell-based, Erythrocyte; conditions: read-out: Activity; outline: as §1
[13] = system: Acinetobacter junii; assay: Antibacterial activity against […] Acinetobacter junii RT-4 after 18 to 20 hrs by microbroth dilution method; type: functional; outline: as §3
[14] = system: Pseudomonas syringae; assay: Antibacterial activity against Pseudomonas syringae pv tobaci after 18 to 20 hrs by microbroth dilution method; type: functional; outline: as §3
[15] = system: Staphylococcus aureus; assay: Antibacterial activity against Staphylococcus aureus ATCC 25923 after 18 to 20 hrs by microbroth dilution method; type: functional; outline: as §3
[16] = Toxicity in human erythrocytes assessed as hemolysis at 3 uM after 40 mins; type: cell-based, Erythrocyte; conditions: read-out: Activity; outline: as §1
[17] = system: Priestia megaterium; assay: Antibacterial activity against Bacillus megaterium Bm11 after 18 to 20 hrs by microbroth dilution method; type: functional; outline: as §3
[18] = system: Candida albicans; assay: Antifungal activity against Candida albicans ATCC 10231 after 18 to 20 hrs by microbroth dilution method; type: functional; outline: as §2
[19] = system: Schizosaccharomyces pombe; assay: Antifungal activity against Schizosaccharomyces pombe after 18 to 20 hrs by microbroth dilution method; type: functional; outline: as §2
[20] = Toxicity in human erythrocytes assessed as hemolysis at 12 uM after 40 mins; type: cell-based, Erythrocyte; conditions: read-out: Activity; outline: as §1
[21] = system: Streptococcus pyogenes; assay: Antibacterial activity against Streptococcus pyogenes ATCC 21547 after 18 to 20 hrs by microbroth dilution method; type: functional; outline: as §3
[22] = Toxicity in human erythrocytes assessed as hemolysis at 1.5 uM after 40 mins; type: cell-based, Erythrocyte; conditions: read-out: Activity; outline: as §1
[23] = system: Pseudomonas aeruginosa; assay: Antibacterial activity against Pseudomonas aeruginosa ATCC 27853 after 18 to 20 hrs by microbroth dilution method; type: functional; outline: as §3

Structure (SMILES)	hemolysis at 40 min, 24 µM [1]	MIC [2]	MIC [3]	MIC [4]	MIC [5]	MIC [6]	MIC [7]	MIC [8]	MIC [9]	MIC [10]	MIC [11]	hemolysis at 40 min, 6 µM [12]	MIC [13]	MIC [14]	MIC [15]	hemolysis at 40 min, 3 µM [16]	MIC [17]	MIC [18]	MIC [19]	hemolysis at 40 min, 12 µM [20]	further results
CC(C)C[C@H](NC(=O)[C@H](Cc1c[nH]c2ccccc12)NC(=O)[C@H](CCCNC(=N)N)NC(=O)CNC(=O)[C@H](CC(C)C)NC(=O)[C@H](CC(C)C)NC(=O)[C@H](CCCCN)NC(=O)[C@H](CO)NC(=O)[C@H](CC(C)C)NC(=O)[C@H](Cc1c[nH]c2ccccc12)NC(=O)[C@H](CCC(N)=O)NC(=O)[C@H](CC(C)C)NC(=O)[C@@H](N)CC(C)C)C(N)=O (H-LLQWLSKLLGRWL-NH2)	100%	12 µM (≈ 19.5 µg/mL)	6 µM (≈ 9.75 µg/mL)	6 µM (≈ 9.75 µg/mL)	> 48 µM	> 48 µM	> 48 µM	6 µM (≈ 9.75 µg/mL)	12 µM (≈ 19.5 µg/mL)	6 µM (≈ 9.75 µg/mL)	3 µM (≈ 4.88 µg/mL)	78%	6 µM (≈ 9.75 µg/mL)	12 µM (≈ 19.5 µg/mL)	6 µM (≈ 9.75 µg/mL)	13%	3 µM (≈ 4.88 µg/mL)	12 µM (≈ 19.5 µg/mL)	6 µM (≈ 9.75 µg/mL)	100%	MIC [21]: 6 µM (≈ 9.75 µg/mL); hemolysis at 40 min, 1.5 µM [22]: 8%; MIC [23]: > 48 µM
CC[C@H](C)[C@H](NC(=O)[C@H](CCCNC(=N)N)NC(=O)CNC(=O)[C@H](CC(C)C)NC(=O)[C@H](Cc1ccccc1)NC(=O)[C@H](CCCCN)NC(=O)[C@H](CO)NC(=O)[C@H](Cc1ccccc1)NC(=O)[C@H](Cc1c[nH]c2ccccc12)NC(=O)[C@H](CCC(N)=O)NC(=O)[C@@H](NC(=O)[C@@H](N)Cc1ccccc1)C(C)C)C(=O)N[C@@H](CC(C)C)C(N)=O [TEMPORIN L]	94%	6 µM (≈ 9.84 µg/mL)	3 µM (≈ 4.92 µg/mL)	1.5 µM (≈ 2.46 µg/mL)	12 µM (≈ 19.7 µg/mL)	12 µM (≈ 19.7 µg/mL)	24 µM (≈ 39.4 µg/mL)	6 µM (≈ 9.84 µg/mL)	6 µM (≈ 9.84 µg/mL)	3 µM (≈ 4.92 µg/mL)	3 µM (≈ 4.92 µg/mL)	48%	3 µM (≈ 4.92 µg/mL)	6 µM (≈ 9.84 µg/mL)	3 µM (≈ 4.92 µg/mL)	13%	1.5 µM (≈ 2.46 µg/mL)	12 µM (≈ 19.7 µg/mL)	6 µM (≈ 9.84 µg/mL)	92%	MIC [21]: 6 µM (≈ 9.84 µg/mL); hemolysis at 40 min, 1.5 µM [22]: 3%; MIC [23]: > 48 µM
